RAD52 anneal inh = RAD52 DNA annealing inhibitors, primary screen, biochemical, FRET, single point, set 2; 360,000 tested, 0.46% active; recombinant RAD52 DNA annealing, FRET fluorescence; DNA repair protein RAD52 homolog (Homo sapiens), P43351; inhibition, % at 18.7 µM; AID 651710, 2012;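 active = every replicate showing at least 50% inhibition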
RAD54 inh = inhibitors of human RAD54 branch migration, primary screen, biochemical, fluorescence, single point | AID 602329, 2012 | 360,000 tested, 0.14% active | inhibition, % at 10.4 µM | RAD54 Holliday junction branch migration, FAM/BHQ fluorescence | DNA repair and recombination protein RAD54-like (Homo sapiens), Q92698;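 active = mean normalized replicate activity at least 40 and at least half of replicates scoring 40 or more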;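 also: 0% = median of neutral control wells and 100% = median of positive control wells; inhibitors cause a drop in the FAM fluorescence signal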
PDI inh = inhibitors of human PDI, primary screen, biochemical, turbidity, single point, plate reader; 350,000 tested, 0.052% active; AID 588391, 2011; Protein disulfide-isomerase (Homo sapiens), P07237; PDI insulin aggregation turbidity, A650, 90 min; inhibition, % at 10 µM;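 active = mean inhibition across replicates of 30% or more, whatever share of single replicates reach that level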
Target sequence (P07237 whole entry, looked up): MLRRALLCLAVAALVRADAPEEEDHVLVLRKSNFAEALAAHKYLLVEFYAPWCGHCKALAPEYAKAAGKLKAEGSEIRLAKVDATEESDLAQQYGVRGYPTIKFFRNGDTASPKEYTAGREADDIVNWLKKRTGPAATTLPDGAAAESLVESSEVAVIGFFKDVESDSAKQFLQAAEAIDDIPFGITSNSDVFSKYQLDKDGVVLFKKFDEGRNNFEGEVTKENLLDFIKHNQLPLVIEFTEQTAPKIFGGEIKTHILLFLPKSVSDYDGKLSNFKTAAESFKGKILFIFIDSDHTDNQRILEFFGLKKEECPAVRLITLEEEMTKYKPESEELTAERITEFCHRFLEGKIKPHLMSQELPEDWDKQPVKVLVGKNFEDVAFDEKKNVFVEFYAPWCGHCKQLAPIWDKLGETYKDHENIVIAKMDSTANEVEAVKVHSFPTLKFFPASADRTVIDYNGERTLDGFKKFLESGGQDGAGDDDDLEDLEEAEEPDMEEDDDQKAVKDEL
CAL PDZ FP-1 = CAL PDZ peptide-binding inhibitors, primary screen, biochemical, fluorescence polarization, Cer-tagged CAL PDZ, HTS | purified CAL PDZ, TMR-peptide fluorescence polarization, 1 h | inhibition, % at 20 µM | 330,000 tested, 0.02% active;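 active = highest replicate inhibition of at least 40%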;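 also: plate controls were DMSO neutral control wells for no effect and unlabeled competitor peptide control wells for full effect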
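Test system: purified CerCALP PDZ construct; Compound dosing: one concentration, 20 µM compound; Also added: TMR-labelled reporter peptide T*-PRC34 bound in PDZ groove; Read-out: inhibition from polarization loss; Controls: unlabelled peptide and DMSO controls; Signal: FP readout, S and P plane fluorescence; Incubation: 1 h at RT.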
CAL PDZ FP-2 = untagged CAL PDZ binding inhibitors, primary screen, biochemical, fluorescence polarization, HTS. Golgi-associated PDZ and coiled-coil motif-containing protein (Homo sapiens), Q9HD26. purified CAL PDZ, TMR-peptide fluorescence polarization, 1 h. 300,000 tested, 0.92% active. inhibition, % at 24.9 µM;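 active = mean inhibition of at least 30% with at least half of replicates also reaching 30%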;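 also: 0% = DMSO neutral control and 100% = excess unlabeled competitor peptide PRC23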
ERp5 inh = inhibitors of ERp5-driven insulin aggregation, primary screen, biochemical, turbidity, absorbance 650 nm, single point; Protein disulfide-isomerase A6 (Homo sapiens), Q15084; 90 min; 350,000 tested, 0.05% active; inhibition, % at 9.99 µM;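 active = mean replicate inhibition above about 25%, with every replicate also reaching it, limit read from the data, passing the limit was not always enough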
* marks the source's active call; other numbers are inactive results; . = no result given; + = active, no number; ! = repeats disagree. An excerpt weighted towards active compounds, which were near 1% of everything screened.

SMILES	RAD52 anneal inh	RAD54 inh	PDI inh	CAL PDZ FP-1	CAL PDZ FP-2	ERp5 inh
CCOC(=O)Cn1c2ccccc2c2nc3ccccc3nc21	.	-10	-3	0	42*	.
COc1cc(CN2CC3(CN(C(=O)Nc4cccc(F)c4)C3)c3c(n(C)c4cc(OC)ccc34)[C@H]2CO)cc(OC)c1	4	.	.	.	.	-2
COCCNC(=O)C[C@H]1CC[C@H]2[C@@H](COc3ccc(NC(=O)CC(F)(F)F)cc3C(=O)N2C)O1	-4	5	.	.	.	0
COc1ccc2c3c([nH]c2c1)[C@H](CO)N(CC1CCOCC1)CC31CN(C(=O)C2CCOCC2)C1	-78	.	.	.	.	4
COc1cccc(CNC(=O)c2cc3c(c(-c4cccc(-c5cccc(C#N)c5)c4)n2)[C@H](CCO)N([S@@](=O)C(C)(C)C)C3)c1	59*	-4	.	.	.	-2
Cc1ccc(S(=O)(=O)N2CCOCC2)cc1C(=O)N1CCOCC1	.	7	-5	-3	2	.
C[C@H]1CN([C@@H](C)CO)S(=O)(=O)c2ccc(C3=CCCCC3)cc2O[C@H]1CN(C)C(=O)Nc1ccc2c(c1)OCO2	17	1	.	.	.	-2
C[C@@H]1CN([C@H](C)CO)C(=O)c2cc(C#Cc3ccccc3F)cnc2O[C@@H]1CN(C)C(=O)C1CC1	16	1	.	.	.	-1
Cn1cccc1-c1nc2ccc(NC(=O)c3cccs3)cc2[nH]1	.	-6	3	1	1	.
CN(C)CC(=O)Nc1ccc2c(c1)[C@@H]1C[C@@H](CC(=O)N3CCc4ccccc4C3)O[C@H](CO)[C@@H]1O2	10	17	.	.	.	-8
O=S(=O)(c1ccccc1)N1CCN=C1SCc1ccc(Cl)c(Cl)c1	.	.	1	-1	-4	.
Cc1ccc(S(=O)(=O)N2CCC(C(=O)Nc3ccc(S(=O)(=O)N4CCCC4)cc3)CC2)cc1	-1	5	32*	-1	-6	-7
Cn1cnc(S(=O)(=O)N[C@@H]2CC[C@@H](CC(=O)NCC3CCCCC3)O[C@@H]2CO)c1	-7	6	.	.	.	6
CCOC(=O)c1cnc2c(C)cc(Cl)cc2c1NCCCN1CCOCC1	12	57*	1	.	-7	1
CCC(C)(C(=O)NC1CCCCC1)N(C(=O)CC1NC(=O)NC1=O)c1c(C)n(C)n(-c2ccccc2)c1=O (centres undefined)	-6	-3	1	-2	34*	3
CCOc1ccc2cc(S(=O)(=O)N3CCCCC3)ccc2c1	-6	13	-10	0	60*	2
C[C@H](CO)N1C[C@H](C)[C@@H](CN(C)C(=O)Cc2ccccc2)OCCCC[C@H](C)Oc2ccc(NS(=O)(=O)c3ccc(F)cc3)cc2C1=O	.	6	.	.	.	.
CCN(CC)CC(=O)NCC1(c2ccccc2)CCOCC1	.	-7	1	-2	70*	.
CC(NCC(O)COCCC12CC3CC(CC(C3)C1)C2)c1ccccc1 (centres undefined)	55*	18	-13	-1	3	-12
Cc1ccccc1S(=O)(=O)N1[C@@H]2CNC[C@H]1C2c1ccc(-c2ccccc2)cc1 (some centres undefined)	55*!	.	.	.	.	-5
COc1ccc(NC(=O)Nc2ccc3c(c2)C(=O)N([C@@H](C)CO)C[C@H](C)[C@@H](CN(C)Cc2ccccc2)OCCCC[C@@H](C)O3)cc1	56*	1	.	.	.	1
CN1C(=O)c2cc(NC(=O)NC3CCCC3)ccc2OC[C@@H]2O[C@@H](CC(=O)NC3CCC3)CC[C@@H]21	-2	-3	.	.	.	-6
COC(=O)c1c(NC(=O)CS(=O)(=O)c2ccccc2)sc(C)c1C	-16	.	3	-2	45*	-4
Cc1ccc2nc(-c3cccc(Br)c3)c(Cc3cccc(Cl)c3)n2c1	-87	-9	.	.	.	25*
C[C@@H]1CN([C@H](C)CO)C(=O)c2cc(C#CC3(O)CCCC3)cnc2O[C@@H]1CN(C)Cc1ccccn1	-9	-15	.	.	.	-2
SMILES	RAD52 anneal inh	RAD54 inh	PDI inh	CAL PDZ FP-1	CAL PDZ FP-2	ERp5 inh
COCC(C)n1c(SCC(=O)N2CC(=O)Nc3ccccc32)nc2ccccc2c1=O (centres undefined)	-62	5	2	-2	47*	0
CN1C[C@H]2[C@@H](c3ccccc31)[C@H](CO)N2Cc1ccccc1	.	6	.	.	.	.
C[C@H](CO)N1C[C@H](C)[C@H](CN(C)C(=O)Nc2cccc3ccccc23)Oc2ncc(C#CCC3CCCC3)cc2C1=O	-3	8	.	.	.	2
O=C(Nc1ccc(N2CCN(C(=O)c3ccco3)CC2)cc1)c1ccc(Br)cc1	-14	-14	-9	0	-7	-3
CO[C@@H]1CN(C)C(=O)c2ccc(NS(=O)(=O)c3ccccc3)cc2OC[C@H](C)N(C(=O)NC(C)C)C[C@@H]1C	-3	0	.	.	.	-2
COc1ccc(-c2nn(CCC#N)cc2C=C(C#N)C#N)cc1	3	.	-1	-2	62*	1
Cc1ccccc1S(=O)(=O)N1CCCCN2[C@H](CO)[C@@H](c3ccc(-c4ccccc4)cc3)[C@H]2C1	70*	6	.	.	.	3
COC(=O)C1=CN(Cc2ccccc2)C=C(C(=O)OC)C1c1ccc(OC)c(OC)c1	-10	-22	9	-3	0	2
CO[C@H]1CN(C)C(=O)c2ccc(NC(=O)c3ccc(Oc4ccccc4)cc3)cc2OC[C@H](C)NC[C@H]1C	52*	7	.	.	.	-2
Cc1cccc(-c2ccc(C3[C@@H]4CN(Cc5ccccc5)C[C@H]3N4)cc2)c1 (some centres undefined)	50*	.	.	.	.	1
CC1CCN(C(=O)COC(=O)c2ccc(N3CCCC3=O)cc2)CC1	-4	5	-5	-1	46*	6
N#C[C@@H]1[C@H](c2ccc(-c3ccc(F)cc3)cc2)[C@@H](CO)N1c1nc(-c2ccccc2)cs1	63*	.	.	.	.	5
COc1cccc(/C=C2\SC(=S)N(CCC(=O)Nc3ccc(O)cc3)C2=O)c1	2	0	13	0	-2	6

From PubChem
